Screening results (PubChem)
An excerpt weighted towards active compounds, which were near 1.6% of everything screened.
RBBP9 inhibitor – inhibitors of human serine hydrolase RBBP9; hit rate 0.2% among 220,000; recombinant RBBP9, FP-Rh probe fluorescence polarization; AID 1515; inhibition, % at 7.94 µM;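 active = inhibition above the campaign mean of all tested compounds plus 3 SD, cut at about 14% in these data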;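 also: plate controls were DMSO wells with RBBP9 for no effect and wells lacking RBBP9 protein for full effect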
Target sequence (O75884 whole entry, looked up): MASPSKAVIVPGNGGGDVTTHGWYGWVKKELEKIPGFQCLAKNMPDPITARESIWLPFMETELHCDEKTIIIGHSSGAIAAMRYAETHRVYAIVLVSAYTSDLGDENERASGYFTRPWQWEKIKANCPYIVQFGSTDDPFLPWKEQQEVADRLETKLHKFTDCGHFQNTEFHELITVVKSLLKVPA
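Assay system: recombinant human RBBP9; Reagent: Serine-hydrolase probe FP-Rh, 375 nM pre-mixing; Doses: 7.94 µM single dose, 0.794% DMSO; Incubation: 30 min then 45 min, 25 °C; Detection: fluorescence polarization (mP), excitation 525 nm, emission 598 nm; Evaluation: percent inhibition from mP, scaled between DMSO and no-protein wells.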
Yeast life ext – yeast lifespan extension | inhibition of the nicotinamide effect, % at 10 µM | S. cerevisiae growth with nicotinamide, OD615; deaD strain in restrictive glucose medium | hit rate 0.68% among 130,000;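 active = inhibition above a set limit, placed 3 SD over the median of all compounds, cut at about 26% in these data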;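 also: 0% = nicotinamide-treated wells and 100% = cells grown without nicotinamide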
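Test system: DeaD-strain S. cerevisiae / Buffer or medium: restrictive glucose medium / Also added: nicotinamide 1.5 mM / Doses: one concentration, 10 µM, DMSO 0.25% / Schedule: 48 h at 30 °C / Signal: OD615 measurement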
Yeast growth inh – reduces growth of yeast BB579 in restrictive medium; S. cerevisiae BB579 growth, OD615, 48 h; hit rate 0.51% among 140,000; inhibition, % at 10 µM; AID 804;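 active = inhibition above a set limit, 3 SD over the mean compound inhibition, cut at about 44% in these data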
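Test system: S. cerevisiae DeaD strain BB579 yeast; Medium: restrictive CSMM-D medium; Compound: one dose, 10 µM compound with 0.25% DMSO; Incubation: 4 h cell preincubation, 48 h compound exposure, 30 °C humidified; Signal: OD at 615 nm; Benchmarks: amphotericin B at 10 µg/mL as positive control.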
SDO1 yeast rescue – compounds rescuing growth of sdo1-depleted yeast, bone marrow failure model; S. cerevisiae sdo1-depleted JHY4D growth rescue, OD600 30 h; stronger effect = higher value; pdr5 snq2 efflux-pump mutant strain; hit rate 0.21% among 140,000; z-score at 10 µM;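 active = z-score above 3 at both the 24 hr and the 30 hr optical density reads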;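 also: z-score against mean and SD of all compound wells on the same plate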
p47phox inh – inhibitors of human p47phox binding; hit rate 0.53% among 220,000; p47phox/p22phox peptide binding, fluorescence polarization, 2 h; inhibition, % at 24.7 µM; P14598;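 active = inhibition above about 30%, limit read from the data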;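 also: 0% = p47phox with labelled peptide and 100% = labelled peptide alone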
Target sequence (P14598 whole entry, looked up): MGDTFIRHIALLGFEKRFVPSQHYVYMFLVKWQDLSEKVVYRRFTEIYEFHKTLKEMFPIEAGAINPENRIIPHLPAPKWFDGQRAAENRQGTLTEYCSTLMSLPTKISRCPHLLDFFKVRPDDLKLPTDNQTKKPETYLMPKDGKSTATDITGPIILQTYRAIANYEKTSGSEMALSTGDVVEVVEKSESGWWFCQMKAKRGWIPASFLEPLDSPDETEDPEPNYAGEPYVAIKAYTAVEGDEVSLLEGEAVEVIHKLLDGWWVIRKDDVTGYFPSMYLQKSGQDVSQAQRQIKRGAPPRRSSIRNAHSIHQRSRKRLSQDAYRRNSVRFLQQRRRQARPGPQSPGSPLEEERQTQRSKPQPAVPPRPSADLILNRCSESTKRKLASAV
TbHK1 inh – blocks Trypanosoma brucei hexokinase 1 activity; recombinant TbHK1, G6PDH-coupled NADH A340; inhibition, % at 10 µM; hit rate 0.11% among 220,000; AID 1430;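 active = inhibition of 50% or more in the single-dose primary screen; inactive = inhibition below 50%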
* hit, by the source's call.

Results for Cc1ccccc1N1C(=O)C(Cc2ccc(F)cc2)S/C1=C(\C#N)C(N)=O (stereo not drawn) ?
RBBP9 inhibitor: -3.8; p47phox inh: -0.3; TbHK1 inh: -6.3

Results for Cc1ccc(Cn2cc(/C=N/NC(=O)Cc3nnc(NC(=O)c4ccc(C)cc4)s3)c3ccccc32)cc1 ?
RBBP9 inhibitor: -6.2; p47phox inh: 2.0; TbHK1 inh: 19.9

Results for O=C(CN1CCC(n2nnc3cc(C(F)(F)F)ccc32)CC1)N1CCc2ccccc21 ?
RBBP9 inhibitor: -2.0; Yeast life ext: 39.6*; Yeast growth inh: -28.9; SDO1 yeast rescue: -0.16; p47phox inh: -1.4; TbHK1 inh: -10.1

Results for c1ccc(-c2ccc(C(c3ccccc3)n3ccnc3)cc2)cc1 (stereo not drawn) ?
RBBP9 inhibitor: 1.8; Yeast life ext: -7.0; Yeast growth inh: 96.1*; SDO1 yeast rescue: -2.85; p47phox inh: 0.2; TbHK1 inh: 6.4

What do the screens show for `CN(C)CCCN(C(=O)c1cccs1)c1nc(-c2ccccc2)cs1`?
RBBP9 inhibitor: -4.3; Yeast life ext: -6.9; Yeast growth inh: -27.1; SDO1 yeast rescue: 0.99; p47phox inh: -9.9; TbHK1 inh: 4.5

What do the screens show for `O=C1/C(=C/c2cccnc2)SC(=S)N1Nc1ccccc1`?
RBBP9 inhibitor: 1.4; p47phox inh: 1.3; TbHK1 inh: -30.4

How did O=Cc1c[nH]c2ncccc12 do in these assays?
RBBP9 inhibitor: -1.6; p47phox inh: -7.3; TbHK1 inh: -6.9

How did CCC(Sc1nc(C)cc(C)n1)C(=O)NC1=NN=C(c2ccc(C)cc2)CS1 (stereo not drawn) do in these assays?
RBBP9 inhibitor: -7.1; Yeast life ext: -7.9; Yeast growth inh: -20.3; SDO1 yeast rescue: -0.57; p47phox inh: -13.5; TbHK1 inh: -6.8

How did CC(=O)Nc1ccc(C(=O)Nc2cccc(-c3cnc4ccccc4n3)c2)cc1 do in these assays?
RBBP9 inhibitor: -4.0; p47phox inh: 33.3*; TbHK1 inh: -10.4

Results for CC(C)C(C(=O)O)N1C(=O)/C(=C/c2cccn2C)SC1=S (stereo not drawn) ?
RBBP9 inhibitor: -4.0; Yeast life ext: 41.5*; Yeast growth inh: -34.0; SDO1 yeast rescue: -0.3; p47phox inh: -14.0; TbHK1 inh: 7.6

How did Cn1cccc1/C=C1\SC(=S)N(Nc2ccccc2)C1=O do in these assays?
RBBP9 inhibitor: -10.1; p47phox inh: -14.0; TbHK1 inh: -3.9

How did COCc1cc(C)nc(N/N=C/c2ccc(-c3ccc(Cl)cc3[N+](=O)[O-])o2)c1C#N do in these assays?
RBBP9 inhibitor: 3.4; p47phox inh: 40.2*; TbHK1 inh: -23.4

What do the screens show for `CCN1CCN(CCNC(=O)c2ccc(/C=C3/Sc4ccccc4N(Cc4ccccc4C)C3=O)cc2)CC1`?
RBBP9 inhibitor: -6.0; p47phox inh: 104.3*; TbHK1 inh: -15.6

What do the screens show for `COc1ccccc1C(=O)N/C(=C/c1ccc(Br)cc1)C(=O)N1CCCC1`?
RBBP9 inhibitor: 0.9; TbHK1 inh: -6.5

What do the screens show for `COc1ccc(CNCC(=O)Nc2cccc(S(N)(=O)=O)c2)cc1`?
RBBP9 inhibitor: 5.1; p47phox inh: 0.1; TbHK1 inh: -6.2

Results for O=S(=O)(NC1CC2CCC1C2)c1ccc(Br)s1 (stereo not drawn) ?
RBBP9 inhibitor: -10.9; Yeast life ext: -28.8; Yeast growth inh: 98.0*; SDO1 yeast rescue: -1.26; p47phox inh: 3.1; TbHK1 inh: 0.0

What do the screens show for `Cc1nc2ncnn2c(C)c1CCC(=O)N1CCCCC1`?
RBBP9 inhibitor: -3.1; Yeast life ext: -2.4; Yeast growth inh: -23.2; SDO1 yeast rescue: 0.32; p47phox inh: -17.2; TbHK1 inh: 2.4

What do the screens show for `Cc1ccc(NC(=O)C2(S(=O)(=O)c3ccc(C)cc3)CC2)cc1`?
RBBP9 inhibitor: -3.9; Yeast life ext: 0.9; Yeast growth inh: -2.0; SDO1 yeast rescue: -0.48; p47phox inh: 5.6; TbHK1 inh: -4.2

Results for CCOC(=O)c1c(C)c(C(=O)NCc2ccccn2)c(C)n1C ?
RBBP9 inhibitor: -6.3; Yeast life ext: -4.5; Yeast growth inh: -29.5; SDO1 yeast rescue: 0.44; p47phox inh: -12.8; TbHK1 inh: -0.7

What do the screens show for `CC1CCN(C(=O)c2ccc(CNc3c(N4CCCC4)c(=O)c3=O)cc2)CC1`?
RBBP9 inhibitor: 0.0; p47phox inh: 2.9; TbHK1 inh: -4.6

How did COc1ccc(/C=N/NC(=O)c2ccccc2O)cc1Cn1nnc2ccccc21 do in these assays?
RBBP9 inhibitor: -9.8; p47phox inh: -16.1; TbHK1 inh: -24.8

How did CC12CN3CC(C)(CN(C1)C3c1ccc(Br)cc1O)C2 (stereo not drawn) do in these assays?
RBBP9 inhibitor: -1.5; Yeast life ext: 32.6*; Yeast growth inh: -43.8; SDO1 yeast rescue: -0.52; p47phox inh: -0.6; TbHK1 inh: 3.3

What do the screens show for `COc1cc(/C=N/N(C)c2ccccc2)cc(Cl)c1O`?
RBBP9 inhibitor: 1.6; Yeast life ext: -13.1; Yeast growth inh: 99.7*; SDO1 yeast rescue: -3.37; p47phox inh: -2.8; TbHK1 inh: -33.7

Results for Cc1ncc(C23CC4CC(CC(C4)C2)C3)[nH]1 ?
RBBP9 inhibitor: -4.1; Yeast life ext: 151.9*; Yeast growth inh: -34.3; SDO1 yeast rescue: 1.64; p47phox inh: -9.6; TbHK1 inh: -4.3

What do the screens show for `O=C1C2=C(SCCS2)C(=O)N1CCCO`?
RBBP9 inhibitor: -10.4; Yeast life ext: -18.5; Yeast growth inh: -50.0; SDO1 yeast rescue: 0.84; p47phox inh: 72.3*; TbHK1 inh: -3.3

Results for CCCn1[nH]cc(SC)c(=O)c1=O ?
RBBP9 inhibitor: -4.2; Yeast life ext: 41.5*; Yeast growth inh: 1.7; SDO1 yeast rescue: 0.87; p47phox inh: -2.8; TbHK1 inh: -2.0

How did COCCn1c(SCC(=O)N2CCCc3ccccc32)nc2ccccc2c1=O do in these assays?
RBBP9 inhibitor: 3.3; Yeast life ext: -12.1; Yeast growth inh: -11.3; SDO1 yeast rescue: -1.34; p47phox inh: 68.2*; TbHK1 inh: -1.0

What do the screens show for `CC1CCc2c(sc3nc(CN4CCOCC4)nc(Sc4ccccc4)c23)C1` (stereo not drawn)?
RBBP9 inhibitor: -8.3; Yeast life ext: -6.9; Yeast growth inh: 46.1*; SDO1 yeast rescue: -1.21; p47phox inh: -3.2; TbHK1 inh: -6.7

How did Cc1ccc(C)c(Nc2c(F)c(F)c(F)c(F)c2C(=O)O)c1 do in these assays?
RBBP9 inhibitor: -8.1; p47phox inh: -11.9; TbHK1 inh: 1.6

How did CC1(C)CC2CC(C)(CN2C(=S)NC(=O)c2ccccc2Cl)C1 (stereo not drawn) do in these assays?
RBBP9 inhibitor: 1.0; Yeast life ext: 28.8*; Yeast growth inh: -37.2; SDO1 yeast rescue: -1.29; p47phox inh: -1.4; TbHK1 inh: -3.0
